Measurements: ChEMBL document CHEMBL1154110, “Identification, structure-activity relationships and molecular modeling of potent triamine and piperazine opioid ligands” (Bioorg Med Chem, 2009)

Tests used:
[1] = molecular target: Delta-type opioid receptor (Rattus norvegicus, UniProt P33533); assay: Displacement of [3H]DSLET from delta opioid receptor in rat brain by liquid scintillation counting; assay type: tissue-based
Mu-type opioid receptor = Mu-type opioid receptor (Rattus norvegicus, UniProt P33535); assay: Displacement of [3H]DAMGO from mu opioid receptor in rat brain by liquid scintillation counting; assay type: tissue-based
Chain of Mu-type opioid receptor (P33535 whole entry): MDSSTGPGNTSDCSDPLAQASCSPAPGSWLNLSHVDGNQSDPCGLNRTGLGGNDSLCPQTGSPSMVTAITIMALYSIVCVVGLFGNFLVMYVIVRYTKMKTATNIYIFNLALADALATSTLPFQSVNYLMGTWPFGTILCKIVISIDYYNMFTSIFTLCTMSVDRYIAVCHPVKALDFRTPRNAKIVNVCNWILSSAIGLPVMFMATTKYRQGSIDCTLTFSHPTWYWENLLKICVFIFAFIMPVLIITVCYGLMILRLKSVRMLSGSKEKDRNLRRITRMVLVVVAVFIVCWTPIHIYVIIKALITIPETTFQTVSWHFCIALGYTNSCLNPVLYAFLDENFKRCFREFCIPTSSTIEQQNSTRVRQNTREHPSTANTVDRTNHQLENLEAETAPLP

[2] = molecular target: Kappa-type opioid receptor (Cavia porcellus, UniProt P41144); assay: Displacement of [3H]U69593 from guinea pig kappa opioid receptor by liquid scintillation counting
Chain of Kappa-type opioid receptor (P41144 whole entry): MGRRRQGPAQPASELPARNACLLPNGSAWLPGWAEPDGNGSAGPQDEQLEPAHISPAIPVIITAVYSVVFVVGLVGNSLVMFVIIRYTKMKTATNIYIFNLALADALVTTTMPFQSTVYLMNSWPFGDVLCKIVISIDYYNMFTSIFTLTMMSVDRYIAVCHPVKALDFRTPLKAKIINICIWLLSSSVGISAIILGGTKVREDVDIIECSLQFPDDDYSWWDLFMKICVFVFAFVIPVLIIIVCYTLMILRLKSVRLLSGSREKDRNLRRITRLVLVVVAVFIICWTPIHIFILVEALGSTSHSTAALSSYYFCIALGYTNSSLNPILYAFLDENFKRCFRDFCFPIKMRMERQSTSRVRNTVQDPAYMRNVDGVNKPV
How it was run: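 Receptor membrane suspension incubated with 3 nM [3H]U69,593 as the tritiated competitor. Unlabeled U50,488 served as the kappa standard: it generated a standard curve on every plate and defined nonspecific binding. IC50 values came from dose-response testing.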

Chain of Delta-type opioid receptor (P33533 whole entry): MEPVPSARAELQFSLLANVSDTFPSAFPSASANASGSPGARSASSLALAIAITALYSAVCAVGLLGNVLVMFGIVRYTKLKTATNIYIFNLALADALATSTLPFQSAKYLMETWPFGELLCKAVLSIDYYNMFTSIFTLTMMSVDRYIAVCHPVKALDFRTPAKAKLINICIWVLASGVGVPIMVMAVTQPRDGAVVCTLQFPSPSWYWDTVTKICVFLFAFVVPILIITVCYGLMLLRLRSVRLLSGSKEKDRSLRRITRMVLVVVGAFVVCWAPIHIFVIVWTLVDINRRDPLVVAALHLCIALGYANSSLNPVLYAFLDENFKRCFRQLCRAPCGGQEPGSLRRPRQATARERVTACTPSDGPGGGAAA

Compound | IC50 [1] [µM] | IC50 (Mu-type opioid receptor) [nM] | IC50 [2] [nM]
CC(C)(C)CCN1CCN([C@@H](CNCc2ccccc2)Cc2ccc(O)cc2)C[C@@H]1Cc1ccc(O)cc1 | 4.55 | > 1000 | 387
CNC[C@H](Cc1ccc(O)cc1)NC[C@H](Cc1ccc(O)cc1)NCC1CCC(C)CC1 (stereo partly specified) | > 10 | 313 | 102
CC(C)[C@@H]1CN([C@@H](CNCc2ccccc2)C(C)C)CCN1CCc1ccccc1 | > 10 | > 1000 | > 1000
CCC(C)[C@@H](CNC)N1CCN(CCC23CC4CC(CC(C4)C2)C3)[C@H](C(C)C)C1 (stereo partly specified) | > 10 | > 1000 | 119
CCC[C@H](CNC)NC[C@@H](CCC)NCC1CCC(C)CC1 (stereo partly specified) | > 10 | > 1000 | > 1000
CC[C@H](C)[C@@H](CNC)N1CCN(CCCC2CCCCC2)[C@H](C(C)C)C1 | > 10 | > 1000 | 58
CCC[C@H](CNC)NC[C@@H](CCC)NCCC1CC2CCC1C2 (stereo partly specified) | > 10 | > 1000 | > 1000
CNC[C@@H](Cc1ccc(O)cc1)N1CCN(CCC2CC3CCC2C3)[C@@H](C(C)C)C1 (stereo partly specified) | > 10 | > 1000 | > 1000
CCC[C@H](CN[C@H](CNC)Cc1ccc(O)cc1)NCCC1CCCC1 | > 10 | 648 | 97
CNC[C@@H](Cc1ccc(O)cc1)N1CCN(CCC2CC3CCC2C3)CC1 (stereo partly specified) | > 10 | 92 | 476
CCC[C@H](CN[C@H](CNC)Cc1ccc(O)cc1)NCCC1CC2CCC1C2 (stereo partly specified) | 2.1 | 174 | 17
CNC[C@H](Cc1ccc(O)cc1)NC[C@H](Cc1ccc(O)cc1)NCCC1CCCC1 | 2.88 | 170 | 186
CNC[C@@H](Cc1ccc(O)cc1)N1CCN(CCCC(C)C)[C@@H](C(C)C)C1 | > 10 | > 1000 | > 1000
CCC[C@H](CNC)NC[C@@H](CCC)NCCC1CCCC1 | > 10 | > 1000 | 102
CC(C)[C@@H]1CN([C@@H](CNCc2ccccc2)C(C)C)CCN1CCC1CC2CCC1C2 (stereo partly specified) | > 10 | > 1000 | > 1000
CC(C)[C@H](CNCc1ccccc1)N1CCN(CCC2CC3CCC2C3)[C@@H](Cc2ccccc2)C1 (stereo partly specified) | > 10 | > 1000 | > 1000
CNC[C@@H](Cc1ccc(O)cc1)N1CCN(CC2CCCCCC2)CC1 | > 10 | 90 | 223
CCC[C@H](CN[C@H](CNC)Cc1ccc(O)cc1)NCCC12CC3CC(CC(C3)C1)C2 | > 10 | 530 | 37
CCC[C@H](CNC)NC[C@@H](CCC)NCC1CCCCCC1 | > 10 | > 1000 | > 1000
CNC[C@H](Cc1ccc(O)cc1)NC[C@H](Cc1ccc(O)cc1)NCCC1CC2CCC1C2 (stereo partly specified) | > 10 | 270 | 452
CCC[C@H](CNC)NC[C@H](Cc1ccc(O)cc1)NCC1CCCCCC1 | > 10 | 107 | 439

Compound | IC50 [1] [µM] | IC50 (Mu-type opioid receptor) [nM] | IC50 [2] [nM]
CC[C@H](C)[C@@H](CNC)N1CCN(CCC2CC3CCC2C3)[C@H](C(C)C)C1 (stereo partly specified) | > 10 | > 1000 | > 1000
CCCC[C@H](CNCc1ccccc1)N1CCN(CC2CCCCCC2)[C@H](Cc2ccc(O)cc2)C1 | > 10 | > 1000 | 161
CNC[C@@H](Cc1ccc(O)cc1)N1CCN(CCCC(C)C)CC1 | > 10 | 471 | > 1000
CC(C)[C@H](CNCc1ccccc1)N1CCN(CCC2CCCC2)[C@@H](Cc2ccccc2)C1 | > 10 | > 1000 | > 1000
CNC[C@H](Cc1ccc(O)cc1)N1CCN(CCC2CC3CCC2C3)CC1 (stereo partly specified) | 1.96 | 167 | 373
CCC[C@H](CNC)NC[C@H](Cc1ccc(O)cc1)NCC1CCC(C)CC1 (stereo partly specified) | > 10 | 225 | 1750
CNC[C@@H](Cc1ccc(O)cc1)N1CCN(CCc2cccc(C)c2)[C@@H](C(C)C)C1 | > 10 | > 1000 | > 1000
CNC[C@H](Cc1ccc(O)cc1)N1CCN(CCc2cccc(C)c2)[C@@H](C(C)C)C1 | > 10 | 206 | > 1000
CC(C)CCN1CCN([C@@H](CNCc2ccccc2)C(C)C)C[C@H]1C(C)C | > 10 | > 1000 | > 1000
CNC[C@H](Cc1ccc(O)cc1)NC[C@H](Cc1ccc(O)cc1)NCC1CCCCCC1 | > 10 | 54 | 22
CC(C)[C@@H]1CN([C@@H](CNCc2ccccc2)C(C)C)CCN1CCC1CCCC1 | > 10 | > 1000 | > 1000
CCC[C@H](CNC)NC[C@@H](CCC)NCCC12CC3CC(CC(C3)C1)C2 | > 10 | > 1000 | > 1000
CNC[C@H](Cc1ccc(O)cc1)N1CCN(CCC2CC3CCC2C3)[C@@H](C(C)C)C1 (stereo partly specified) | > 10 | 223 | 374
CCC[C@H](CN[C@H](CNC)Cc1ccc(O)cc1)NCC1CCC(C)CC1 (stereo partly specified) | > 10 | > 1000 | 14
CCC[C@H](CNC)NC[C@H](Cc1ccc(O)cc1)NCCC1CC2CCC1C2 (stereo partly specified) | > 10 | 178 | 333
CCCC[C@H](CNCc1ccccc1)N1CCN(CC(C)C)[C@H](Cc2ccc(O)cc2)C1 | > 10 | > 1000 | 102
CNC[C@@H](Cc1ccc(O)cc1)N1CCN(CC2CCCCCC2)[C@@H](C(C)C)C1 | > 10 | > 1000 | > 1000
CNC[C@@H](Cc1ccc(O)cc1)N1CCN(CCC2CC3CCC2C3)[C@H](C(C)C)C1 (stereo partly specified) | > 10 | 336 | 230
CNC[C@@H](Cc1ccc(O)cc1)N1CCN(CCCC2CCCCC2)[C@H](C(C)C)C1 | > 10 | 920 | 654
CNC[C@H](Cc1ccc(O)cc1)N1CCN(CC2CCCCCC2)CC1 | > 10 | 152 | 93
CCC[C@H](CNC)NC[C@H](Cc1ccc(O)cc1)NCCC1CCCC1 | > 10 | 240 | 766
